In ChEMBL document CHEMBL4689842, “EUbOPEN Chemogenomics Library wave 1” (2021):
Several values for one entry are separate records, joined by “and”; a condition that tells them apart may be missing. Equal values may be shown once.

Test system: Fibroblast
Assay: Multiplex assay against human fibroblast
Format: toxicity, cell-based
Outline: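 Cells stained live at seeding with Hoechst33342, BioTracker Green Microtubule Cytoskeleton Dye, MitoTracker Red and Annexin V Alexa Fluor 680 were imaged on a CQ1 microscope at 37°C and 5% CO2 after compound addition. Their classification by CellPathfinder machine-learning gating ran from Hoechst high-intensity objects versus normal cells, to healthy, pyknosed or fragmented nuclei among normal cells, to mitotic or apoptotic among pyknosed cells. Tubulin, mitochondrial-mass and membrane-permeability phenotypes are per cents of healthy-nucleus cells.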

[1] = 12 h, 1 µM, compound concentration 1 uM, replicate 1
[2] = 12 h, 1 µM, compound concentration 1 uM, replicate 2
[3] = 12 h, 10 µM, compound concentration 10 uM, replicate 1
[4] = 12 h, 10 µM, compound concentration 10 uM, replicate 2
[5] = 24 h, 1 µM, compound concentration 1 uM, replicate 1
[6] = 24 h, 1 µM, compound concentration 1 uM, replicate 2
[7] = 24 h, 10 µM, compound concentration 10 uM, replicate 1
[8] = 24 h, 10 µM, compound concentration 10 uM, replicate 2
[9] = 48 h, 1 µM, compound concentration 1 uM, replicate 1
[10] = 48 h, 1 µM, compound concentration 1 uM, replicate 2
[11] = 48 h, 10 µM, compound concentration 10 uM, replicate 1
[12] = 48 h, 10 µM, compound concentration 10 uM, replicate 2

C=CC(=O)Nc1cccc(C(=O)Nc2ccc(Nc3cc(-c4[nH]c(SC)nc4C)ccn3)cc2)c1
Population Apoptotic (%) [1]: 69% | Population Fragmented Nuclei (%) [1]: 23% | Population Healthy Nuclei (%) [1]: 43% | Population Hoechst High Intensity Objects (%) [1]: 11% | Population Membrane Permeable-Phenotype (%) [1]: 28% | Population Mitochondria Different-Phenotype (%) [1]: 8% | Population Mitotic Cells (%) [1]: 30% | Population Normal (%) [1]: 88% | Population Pyknosed Nuclei (%) [1]: 33% | Population Tubulin-Different-Phenotype (%) [1]: 36% | Total Cell Count [1]: 131 | Population Apoptotic (%) [2]: 0% | Population Fragmented Nuclei (%) [2]: 2% | Population Healthy Nuclei (%) [2]: 94% | Population Hoechst High Intensity Objects (%) [2]: 14% | Population Membrane Permeable-Phenotype (%) [2]: 0% | Population Mitochondria Different-Phenotype (%) [2]: 7% | Population Mitotic Cells (%) [2]: 100% | Population Normal (%) [2]: 85% | Population Pyknosed Nuclei (%) [2]: 2% | Population Tubulin-Different-Phenotype (%) [2]: 23% | Total Cell Count [2]: 112 | Population Apoptotic (%) [3]: 50% | Population Fragmented Nuclei (%) [3]: 27% | Population Healthy Nuclei (%) [3]: 50% | Population Hoechst High Intensity Objects (%) [3]: 19% | Population Membrane Permeable-Phenotype (%) [3]: 18% | Population Mitochondria Different-Phenotype (%) [3]: 13% | Population Mitotic Cells (%) [3]: 50% | Population Normal (%) [3]: 80% | Population Pyknosed Nuclei (%) [3]: 22% | Population Tubulin-Different-Phenotype (%) [3]: 29% | Total Cell Count [3]: 109 | Population Apoptotic (%) [4]: 40% | Population Fragmented Nuclei (%) [4]: 6% | Population Healthy Nuclei (%) [4]: 83% | Population Hoechst High Intensity Objects (%) [4]: 18% | Population Membrane Permeable-Phenotype (%) [4]: 7% | Population Mitochondria Different-Phenotype (%) [4]: 12% | Population Mitotic Cells (%) [4]: 60% | Population Normal (%) [4]: 81% | Population Pyknosed Nuclei (%) [4]: 10% | Population Tubulin-Different-Phenotype (%) [4]: 12% | Total Cell Count [4]: 78 | Population Apoptotic (%) [5]: 60% | Population Fragmented Nuclei (%) [5]: 20% | Population Healthy Nuclei (%) [5]: 55% | Population Hoechst High Intensity Objects (%) [5]: 13% | Population Membrane Permeable-Phenotype (%) [5]: 29% | Population Mitochondria Different-Phenotype (%) [5]: 3% | Population Mitotic Cells (%) [5]: 39% | Population Normal (%) [5]: 86% | Population Pyknosed Nuclei (%) [5]: 24% | Population Tubulin-Different-Phenotype (%) [5]: 34% | Total Cell Count [5]: 134 | Population Apoptotic (%) [6]: 37% | Population Fragmented Nuclei (%) [6]: 3% | Population Healthy Nuclei (%) [6]: 87% | Population Hoechst High Intensity Objects (%) [6]: 4% | Population Membrane Permeable-Phenotype (%) [6]: 2% | Population Mitochondria Different-Phenotype (%) [6]: 10% | Population Mitotic Cells (%) [6]: 62% | Population Normal (%) [6]: 95% | Population Pyknosed Nuclei (%) [6]: 8% | Population Tubulin-Different-Phenotype (%) [6]: 25% | Total Cell Count [6]: 122 | Population Apoptotic (%) [7]: 30% | Population Fragmented Nuclei (%) [7]: 32% | Population Healthy Nuclei (%) [7]: 43% | Population Hoechst High Intensity Objects (%) [7]: 13% | Population Membrane Permeable-Phenotype (%) [7]: 20% | Population Mitochondria Different-Phenotype (%) [7]: 4% | Population Mitotic Cells (%) [7]: 69% | Population Normal (%) [7]: 86% | Population Pyknosed Nuclei (%) [7]: 23% | Population Tubulin-Different-Phenotype (%) [7]: 30% | Total Cell Count [7]: 113 | Population Apoptotic (%) [8]: 40% | Population Fragmented Nuclei (%) [8]: 5% | Population Healthy Nuclei (%) [8]: 85% | Population Hoechst High Intensity Objects (%) [8]: 11% | Population Membrane Permeable-Phenotype (%) [8]: 8% | Population Mitochondria Different-Phenotype (%) [8]: 14% | Population Mitotic Cells (%) [8]: 60% | Population Normal (%) [8]: 88% | Population Pyknosed Nuclei (%) [8]: 9% | Population Tubulin-Different-Phenotype (%) [8]: 12% | Total Cell Count [8]: 95 | Population Apoptotic (%) [9]: 62% | Population Fragmented Nuclei (%) [9]: 25% | Population Healthy Nuclei (%) [9]: 50% | Population Hoechst High Intensity Objects (%) [9]: 11% | Population Membrane Permeable-Phenotype (%) [9]: 34% | Population Mitochondria Different-Phenotype (%) [9]: 3% | Population Mitotic Cells (%) [9]: 37% | Population Normal (%) [9]: 88% | Population Pyknosed Nuclei (%) [9]: 23% | Population Tubulin-Different-Phenotype (%) [9]: 25% | Total Cell Count [9]: 129 | Population Apoptotic (%) [10]: 100% | Population Fragmented Nuclei (%) [10]: 36% | Population Healthy Nuclei (%) [10]: 61% | Population Hoechst High Intensity Objects (%) [10]: 17% | Population Membrane Permeable-Phenotype (%) [10]: 28% | Population Mitochondria Different-Phenotype (%) [10]: 2% | Population Mitotic Cells (%) [10]: 0% | Population Normal (%) [10]: 82% | Population Pyknosed Nuclei (%) [10]: 1% | Population Tubulin-Different-Phenotype (%) [10]: 20% | Total Cell Count [10]: 69 | Population Apoptotic (%) [11]: 43% | Population Fragmented Nuclei (%) [11]: 37% | Population Healthy Nuclei (%) [11]: 47% | Population Hoechst High Intensity Objects (%) [11]: 12% | Population Membrane Permeable-Phenotype (%) [11]: 11% | Population Mitochondria Different-Phenotype (%) [11]: 0% | Population Mitotic Cells (%) [11]: 56% | Population Normal (%) [11]: 87% | Population Pyknosed Nuclei (%) [11]: 14% | Population Tubulin-Different-Phenotype (%) [11]: 23% | Total Cell Count [11]: 123 | Population Apoptotic (%) [12]: 100% | Population Fragmented Nuclei (%) [12]: 36% | Population Healthy Nuclei (%) [12]: 57% | Population Hoechst High Intensity Objects (%) [12]: 13% | Population Membrane Permeable-Phenotype (%) [12]: 20% | Population Mitochondria Different-Phenotype (%) [12]: 3% | Population Mitotic Cells (%) [12]: 0% | Population Normal (%) [12]: 86% | Population Pyknosed Nuclei (%) [12]: 5% | Population Tubulin-Different-Phenotype (%) [12]: 27% | Total Cell Count [12]: 118

CNCc1ccccc1-c1csc([C@H](C)Nc2nc(C)nc3cc(OC)c(OC)cc23)c1 [BAY-294]
Population Apoptotic (%) [3]: 43% and 56% and 82% | Population Fragmented Nuclei (%) [3]: 26% and 31% and 27% | Population Membrane Permeable-Phenotype (%) [3]: 18% and 34% and 33% | Population Normal (%) [3]: 70% and 93% and 84% | Population Pyknosed Nuclei (%) [3]: 25% and 52% and 62% | Population Tubulin-Different-Phenotype (%) [3]: 34% and 69% and 83% | Population Apoptotic (%) [4]: 78% and 55% and 57% | Population Fragmented Nuclei (%) [4]: 54% and 37% and 46% | Population Hoechst High Intensity Objects (%) [4]: 27% and 35% and 55% | Population Mitotic Cells (%) [4]: 21% and 45% and 42% | Population Normal (%) [4]: 72% and 64% and 44% | Population Pyknosed Nuclei (%) [4]: 31% and 19% and 30% | Population Tubulin-Different-Phenotype (%) [4]: 77% and 56% and 100% | Population Apoptotic (%) [7]: 54% and 89% | Population Fragmented Nuclei (%) [7]: 17% and 38% and 29% | Population Hoechst High Intensity Objects (%) [7]: 41% and 14% and 31% | Population Normal (%) [7]: 58% and 85% and 68% | Population Pyknosed Nuclei (%) [7]: 32% and 54% and 49% | Population Tubulin-Different-Phenotype (%) [7]: 31% and 43% and 83% | Population Apoptotic (%) [8]: 31% and 93% and 78% | Population Fragmented Nuclei (%) [8]: 33% and 60% and 52% | Population Hoechst High Intensity Objects (%) [8]: 37% and 38% and 54% | Population Normal (%) [8]: 62% and 61% and 45% | Population Pyknosed Nuclei (%) [8]: 29% and 33% and 27% | Population Apoptotic (%) [11]: 75% | Population Fragmented Nuclei (%) [11]: 40% | Population Healthy Nuclei (%) [11]: 44% | Population Hoechst High Intensity Objects (%) [11]: 35% | Population Membrane Permeable-Phenotype (%) [11]: 43% | Population Mitochondria Different-Phenotype (%) [11]: 52% | Population Mitotic Cells (%) [11]: 25% | Population Normal (%) [11]: 64% | Population Pyknosed Nuclei (%) [11]: 15% | Population Tubulin-Different-Phenotype (%) [11]: 65% | Population Apoptotic (%) [12]: 100% | Population Fragmented Nuclei (%) [12]: 84% | Population Healthy Nuclei (%) [12]: 8% | Population Hoechst High Intensity Objects (%) [12]: 31% | Population Membrane Permeable-Phenotype (%) [12]: 0% | Population Mitochondria Different-Phenotype (%) [12]: 100% | Population Mitotic Cells (%) [12]: 0% | Population Normal (%) [12]: 68% | Population Pyknosed Nuclei (%) [12]: 7% | Population Tubulin-Different-Phenotype (%) [12]: 0%
